Test results taken from ChEMBL document CHEMBL1212886, “New N-(phenoxydecyl)phthalimide derivatives displaying potent inhibition activity towards alpha-glucosidase” (Bioorg Med Chem, 2010).
Calls of active or inactive are those of the source. No cut-off for these calls is given here.

What was measured:
[1] = Inhibition of Saccharomyces cerevisiae alpha-glucosidase after 10 mins
How it was run: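 Yeast α-glucosidase, 25 mU/mL final, in 10 mM phosphate buffer pH 7.28, preincubated with test compound (DMSO) 5 min at 37 °C. p-NPG substrate 80 μM final; stopped after 10 min with 0.5 M Na2CO3; 4-nitrophenol read at 400 nm against DMSO control. Eight concentrations; triplicate, at least two runs; IC50 taken graphically from percent activity vs log concentration.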

[2] = molecular target: Alpha-galactosidase (Coffea arabica) (UniProt Q42656); assay: Inhibition of green coffee bean alpha-galactosidase at 25 uM after 10 mins
Chain of Alpha-galactosidase (Coffea arabica) (Q42656 16-378 limits assumed): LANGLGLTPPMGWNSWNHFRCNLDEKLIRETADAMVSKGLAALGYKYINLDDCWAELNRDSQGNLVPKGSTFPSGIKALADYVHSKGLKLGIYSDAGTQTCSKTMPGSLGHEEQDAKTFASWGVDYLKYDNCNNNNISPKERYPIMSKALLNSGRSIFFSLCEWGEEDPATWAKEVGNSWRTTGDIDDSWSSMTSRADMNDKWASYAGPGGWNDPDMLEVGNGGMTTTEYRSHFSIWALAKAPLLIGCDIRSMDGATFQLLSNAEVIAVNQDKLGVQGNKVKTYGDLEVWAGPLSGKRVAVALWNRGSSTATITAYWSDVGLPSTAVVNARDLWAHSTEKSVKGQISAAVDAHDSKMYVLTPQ
How it was run: (§1)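 Enzyme 12.5 mU per sample in buffer: β-glucosidase, 50 mM sodium citrate pH 5.0; α-mannosidase, 10 mM sodium acetate pH 4.5; α-galactosidase, 50 mM potassium phosphate pH 6.5. Compound in DMSO at 25 µM, preincubated 5 min at 37 °C; substrate added at 80 μM final; stopped after 10 min with 1 M Na2CO3. Absorbance compared with DMSO control; triplicate.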

Prunus dulcis = assay: Inhibition of almond beta-glucosidase at 25 uM after 10 mins; how it was run: as §1
Canavalia ensiformis = assay: Inhibition of Canavalia ensiformis alpha-mannosidase at 25 uM after 10 mins; how it was run: as §1
SH-SY5Y = assay: Cytotoxicity against human SH-SY5Y cells after 2 hrs by MTT assay; type: functional, cell-based
How it was run: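 SH-SY5Y neuroblastoma cells exposed to compound at 5 μM and at a second concentration for 2 h. MTT (5 mg/mL in DMEM + 10% FBS) then added, 4 h at 37 °C. Supernatant removed, formazan dissolved in DMSO, absorbance read at 540 nm. Sextuplicate, repeated twice.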

| SMILES | IC50 [1] [µM] | also measured |
| --- | --- | --- |
| O=C1c2ccccc2C(=O)N1CCOc1ccccc1 | 296 | – |
| O=C1c2ccccc2C(=O)N1CCCCCCCCCCOc1ccc(Cl)c(Cl)c1 | 1 | – |
| O=C1c2ccccc2C(=O)N1CCCCCCCCCCOc1ccc([N+](=O)[O-])cc1[N+](=O)[O-] | 0.97 | – |
| O=C1c2ccccc2C(=O)N1CCCOc1ccccc1 | 240 | – |
| O=C1c2ccccc2C(=O)N1CCCCOc1ccccc1 | 33 | – |
| Cc1cc([N+](=O)[O-])cc(C)c1OCCCCCCCCCCN1C(=O)c2ccccc2C1=O | 1.32 | – |
| O=C1c2ccccc2C(=O)N1CCCCCCCCOc1ccccc1 | 6.5 | – |
| Cc1cc(Cl)ccc1OCCN1C(=O)c2ccccc2C1=O | 14.8 | – |
| O=C1c2ccccc2C(=O)N1CCCCCCCCCCOc1ccc(C(F)(F)F)cc1 | 0.83 | – |
| O=C1c2ccccc2C(=O)N1CCCCCCCCCCOc1ccccc1 | 2.5 | – |
| O=C1c2ccccc2C(=O)N1CCCCCOc1ccccc1 | 20.2 | – |
| O=C1c2ccccc2C(=O)N1CCCCCCCCCCOc1ccc(Cl)cc1[N+](=O)[O-] | 0.475 | inhibition [2]: inactive; inhibition (Prunus dulcis): inactive; inhibition (Canavalia ensiformis): inactive; inhibition (SH-SY5Y): inactive |
| Cc1cc(Cl)cc(C)c1OCCCCCCCCCCN1C(=O)c2ccccc2C1=O | 1.34 | – |
| O=C1c2ccccc2C(=O)N1CCCCCCCCCCOc1ccc([N+](=O)[O-])cc1 | 0.86 | – |
| O=C1c2ccccc2C(=O)N1CCCCCCCCCCOc1ccc([N+](=O)[O-])c(C(F)(F)F)c1 | 0.83 | – |
| O=C1c2ccccc2C(=O)N1CCCCCCCCCCOc1cccc([N+](=O)[O-])c1 | 1.07 | – |
| O=C1c2ccccc2C(=O)N1CCCCCCCCCOc1ccccc1 | 3.04 | – |
| OC[C@H]1NC[C@H](O)[C@@H](O)[C@@H]1O [DUVOGLUSTAT] | 52 | – |
| O=C1c2ccccc2C(=O)N1CCCOc1ccc(Cl)cc1 | 59 | – |

| SMILES | IC50 [1] [µM] | also measured |
| --- | --- | --- |
| Cc1cc(Cl)c([N+](=O)[O-])c(C)c1OCCCCCCCCCCN1C(=O)c2ccccc2C1=O | 3.6 | – |
| O=C1c2ccccc2C(=O)N1CCCCCCCCCCOc1cccc(Cl)c1 | 1.09 | – |
| Cc1ccc(Cl)cc1OCCCCCCCCCCN1C(=O)c2ccccc2C1=O | 0.91 | – |
| O=C1c2ccccc2C(=O)N1CCCCCCCCCCOc1cc(Cl)c(Cl)cc1[N+](=O)[O-] | 0.52 | inhibition [2]: inactive; inhibition (Prunus dulcis): inactive; inhibition (Canavalia ensiformis): inactive; inhibition (SH-SY5Y): inactive |
| O=C1c2ccccc2C(=O)N1CCCOc1ccc(Cl)c(Cl)c1 | 7.55 | – |
| Cc1cccc(C)c1OCCCCCCCCCCN1C(=O)c2ccccc2C1=O | 3.25 | – |
| Cc1cc(Cl)cc(C)c1OCCCN1C(=O)c2ccccc2C1=O | 9.5 | – |
| Cc1ccc(OCCCCCCCCCCN2C(=O)c3ccccc3C2=O)cc1 | 2.1 | – |
| O=C1c2ccccc2C(=O)N1CCOc1ccc(Cl)cc1 | 94 | – |
| O=C1c2ccccc2C(=O)N1CCCCCCOc1ccccc1 | 10.3 | – |
| O=C1c2ccccc2C(=O)N1CCCCCCCCCCOc1ccc(Cl)cc1Cl | 1.19 | – |
| Cc1cc(Cl)cc(C)c1OCCN1C(=O)c2ccccc2C1=O | 13 | – |
| Cc1cc([N+](=O)[O-])c(Cl)cc1OCCCCCCCCCCN1C(=O)c2ccccc2C1=O | 0.65 | inhibition [2]: inactive; inhibition (Prunus dulcis): inactive; inhibition (Canavalia ensiformis): inactive; inhibition (SH-SY5Y): inactive |
| O=C1c2ccccc2C(=O)N1CCCOc1cccc(Cl)c1Cl | 15 | – |
| O=C1c2ccccc2C(=O)N1CCCCCCCCCCOc1ccc(C(F)(F)F)cc1[N+](=O)[O-] | 1.31 | – |
| O=C1c2ccccc2C(=O)N1CCCCCCCCCCOc1c(Cl)cc(Cl)cc1[N+](=O)[O-] | 0.75 | inhibition [2]: inactive; inhibition (Prunus dulcis): inactive; inhibition (Canavalia ensiformis): inactive; inhibition (SH-SY5Y): inactive |
| O=C1c2ccccc2C(=O)N1CCCCCCCCCCOc1ccc(Cl)cc1 | 1.2 | – |
| Cc1cc(Cl)ccc1OCCCN1C(=O)c2ccccc2C1=O | 8.9 | – |
| O=C1c2ccccc2C(=O)N1CCCCCCCCCCOc1ccccc1[N+](=O)[O-] | 1.78 | – |
